Shown are actives, neighbours in structure and some others; about 3.5% of the full set was active somewhere.
Ecoli rRNA inh: selective bacterial rRNA inhibition in E. coli | AID 720706 | GFP signal change (wild-type ribosome), % (concentration not given with the values) | E. coli WT GFP vs humanized-ribosome RFP mutants, fluorescence, 24 h; active compounds read low; DMSO median 0, no signal -100 | 350,000 compounds, 1.6% hits;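 active means significant combined selectivity score with lowered wild-type GFP, culture density cut under 30%, mutant RFP and density less affected; inactive means any of these conditions unmet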
PGC1a acetyl inh: lowers PGC1a acetylation signal in U2OS cells. AlphaScreen anti-acetyl-lysine; with virally co-expressed GCN5 acetyltransferase. AID 651687. inhibition, % at 15.6 µM. 350,000 compounds, 0.17% hits;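 active means every replicate shows inhibition of at least 40%; inconclusive means mean inhibition at least 40% but some replicate below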;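 further: 0% = neutral control wells and 100% = positive control wells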
PglD inh: PglD (C. jejuni) enzyme inhibition. inhibition, % at 12.5 µM. purified PglD enzyme, DTNB colorimetric CoA detection. 360,000 compounds, 0.098% hits; in the data active means inhibition above about 16%, passing the limit was not always enough; inconclusive means no clear call, values can overlap the other calls
Env fusion inh: HIV envelope-mediated fusion inhibition; 360,000 compounds, 1.1% hits; AID 651610; HeLa-JRFL Env/CEM21 cell fusion, luciferase; inhibition, % at 12.3 µM;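 active means mean replicate inhibition score of at least 50 and every replicate individually at or above 50; inconclusive means only one of the two criteria met; inactive means mean below 50 and not all replicates reaching 50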;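 further: 0% = plate neutral controls and 100% = maraviroc near 300 nM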
DENV2 CPE rescue: inhibitors of DENV2 cytopathic effect; DENV2-infected cells, cytopathic effect rescue, plate reader; CPE inhibition, % at 9.99 µM; 350,000 compounds, 1.7% hits; in the data active means CPE inhibition above about 20%, passing the limit was not always enough; inconclusive means no clear call, values can overlap the other calls; tested in BHK-21 cells;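 further: 0% = median of neutral control wells and 100% = median of positive control wells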
FN deposition inh: fibronectin deposition inhibition. AID 743247. 350,000 compounds, 0.086% hits. inhibition, % at 12.6 µM. AH1F fibroblasts, Alexa488-fibronectin deposition fluorescence, overnight;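 active means mean inhibition across replicates of 30% or more, regardless of how many single replicates reach that level; inconclusive means mean under 30% yet at least half of replicates reach 30%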;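 further: positive control wells lacked labelled fibronectin entirely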
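Material: AH1F fibroblast monolayer depositing Alexa488-labelled fibronectin into matrix | Input: 10000 AH1F cells/well | Medium: DMEM plus 2% serum, read in PBS | Reagent: Alexa488-fibronectin, 24 nM final in well | Compound dosing: One dose per compound, pinned | Schedule: 1 h adhesion, overnight exposure | Measured by: Fluorescence at 485 nm excitation, 525 nm emission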
Numbers without * were called inactive; ? = inconclusive; . = not tested or not shown; [ ] = dose if it differs, or a comment.

SMILES | Ecoli rRNA inh | PGC1a acetyl inh | PglD inh | Env fusion inh | DENV2 CPE rescue | FN deposition inh
C[C@@H]1CCCCO[C@H](CN(C)Cc2ccc(Cl)c(Cl)c2)[C@H](C)CN([C@@H](C)CO)C(=O)c2cc(NC(=O)Nc3ccc(C(F)(F)F)cc3)ccc2O1 | -2 | 0 | -2 | 0[16.7 µM] | -4 | .
CC(=O)c1cccc(S(=O)(=O)Nc2ccc3nc(C)sc3c2)c1 | -3 | -2 | 3 | 50 | ? | 6
O=C(C[C@@H]1C[C@@H]2c3cc(NC(=O)Nc4ccc(C(F)(F)F)cc4)ccc3O[C@@H]2[C@@H](CO)O1)NCc1ccccn1 | -6 | 4 | 0 | 20[16.7 µM] | ? | -57
CCN1C(=O)[C@H]2[C@@H](c3ccc(C(F)(F)F)cc3)N[C@]3(CCCN(Cc4ccccc4)C3=O)[C@H]2C1=O | . | 2 | -4 | 78* | 8 | 4
O=C(CN1C(=O)c2ccccc2S1(=O)=O)c1ccccc1 | . | -5 | 7 | . | . | .
Nc1cccn2c(-c3ccc(Cl)c(Cl)c3)cnc12 | -26* | . | . | -155 | -4 | 0
COc1ccc(S(=O)(=O)Nc2ccc3c(c2)C(=O)N([C@@H](C)CO)C[C@H](C)[C@@H](CN(C)S(=O)(=O)c2ccccc2)OCCCC[C@@H](C)O3)cc1 | 5 | -5 | . | . | 16 | .
CCCNC(=O)N(C)C[C@H]1Oc2cc(C#C[C@H](C)O)ccc2S(=O)(=O)N([C@H](C)CO)C[C@H]1C | 7 | 18 | -1 | -7[16.7 µM] | 42* | -1
O=C(c1ccc(N2CCN(C(=O)c3ccccc3)CC2)cc1)c1cccc(F)c1 | -21 | . | -2 | -3 | 65* | 6
COc1ccccc1N1CCN(C(=O)CSc2nc3ccccc3[nH]2)CC1 | -41* | -15 | 5 | . | 0 | .
Nc1nc(-c2ccccc2)c(CCCOc2ccc(NC(=O)CBr)cc2)c(=O)[nH]1 | . | 2 | -2 | 7 | 24* | -3
O=CNc1ccc2c(c1)Cc1cc([N+](=O)[O-])ccc1-2 | -30 | -54 | -2 | 75* | -1 | .
CCOC(=O)CSc1nc(C)c2cc(C)c(C)cc2n1 | . | . | -1 | 2 | 9 | -13
C[C@H]1CN([C@@H](C)CO)C(=O)c2cc(NS(=O)(=O)c3ccc(Cl)cc3)ccc2O[C@@H]1CN(C)S(=O)(=O)c1cccs1 | -1 | 1 | 2 | -4[16.7 µM] | 39* | .
CCOc1ccccc1CNC(=O)CCn1ccc2cc(S(=O)(=O)N3CCCCC3)ccc21 | -2 | 1 | -2 | 62* | -3 | 5
O=C(N/N=C/c1cccs1)c1cccc(NC(=O)c2ccc(Cl)cc2)c1 | 3 | . | . | -6 | 0 | 35*
C=CCN1C(=S)CC(c2ccccc2)=Nc2ccccc21 | -22 | . | 1 | 92* | ? | -4
C[C@@H]1CN([C@@H](C)CO)S(=O)(=O)c2ccc(C3=CCCC3)cc2O[C@@H]1CN(C)C(=O)CN(C)C | 9 | -6 | 1 | 2[16.7 µM] | 2 | .
COCC(=O)N1C[C@H](C)[C@H](OC)CN(C)C(=O)c2cc(NC(=O)C3CCC3)ccc2OC[C@@H]1C | 0 | 4 | 0 | -12[16.7 µM] | -6 | -7
COc1ccccc1C(CCNCc1ccc(N(C)C)cc1)c1ccc(OC(C)C)cc1 (stereo not given) | -58 | -11 | 2 | 55* | 9 | -2
NC(=O)c1ccc(Nc2nnc(-c3ccc(O)cc3)c3ccccc23)cc1 | -23* | -13 | . | 7 | . | -11
COc1cc(NC(=O)Nc2ccc(Cl)c(Cl)c2)c(C(=O)O)cc1OC | -40* | -9 | 0 | 1 | 4 | -7
O=C(c1cnn(C(=O)c2ccco2)c1)c1cc(Cl)cc(Cl)c1O | -25* | 10 | 4 | . | -1 | .
O=C(NCCC1=CCCCC1)c1ccc(F)c(S(=O)(=O)N2CCOCC2)c1 | . | -26 | . | . | . | .
C[C@@H]1CN([C@@H](C)CO)C(=O)c2cc(-c3cccnc3)cnc2O[C@@H]1CN(C)C(=O)c1ccccc1F | 6 | 9 | 2 | -11[16.7 µM] | 46* | .
C[C@@H]1CN([C@H](C)CO)C(=O)c2cc(-c3cccnc3)cnc2O[C@H]1CN(C)Cc1ccc(-c2ccccc2)cc1 | 4 | -9 | -2 | 16[16.7 µM] | -5 | .
O=S(=O)(NC1CC1)c1ccc(S(=O)(=O)N2CCCc3ccccc32)cc1 | -28 | 9 | 0 | 69* | -5 | .
CCCC(=O)Nc1ccc2c(c1)C(=O)N(C)C[C@H](OC)[C@@H](C)CN(C(=O)CC1CC1)[C@H](C)CO2 | 1 | 5 | . | -7[16.7 µM] | . | -15

Screening results deposited in PubChem by Broad Institute.
